# According to ChEMBL document CHEMBL1914423, “New imidazo[2,1-b]thiazole derivatives: synthesis, in vitro anticancer evaluation, and in silico studies” (Eur J Med Chem, 2011):
# How the values were obtained:
# MDA-MB-435 = experiment: Anticancer activity against human MDA-MB-435 cells assessed as cell growth at 10^-5 M after 48 hrs by SRB assay; assay type: functional; conditions: MDA-MB-435, 48 h, read-out: Activity
# MCF7 = experiment: Anticancer activity against human MCF7 cells assessed as cell growth at 10^-5 M after 48 hrs by SRB assay; assay type: functional; conditions: MCF7, 48 h, read-out: Activity
# Outline: (§1)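 NCI-60 single-dose screen at one concentration. Cells grown in RPMI 1640 with 5% FBS and 2 mM L-glutamine, plated at 5000–40,000 cells/well, and pre-incubated 24 h at 37 °C in 5% CO2 before DMSO-dissolved drug was added. Cells fixed with TCA, SRB-stained, absorbance read at 515 nm. Percent growth calculated against time-zero and untreated control plates.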
# RXF 393 = experiment: Anticancer activity against human RXF393 cells assessed as cell growth at 10^-5 M after 48 hrs by SRB assay; assay type: functional; conditions: RXF 393, 48 h, read-out: Activity
# KM12 = experiment: Anticancer activity against human KM12 cells assessed as cell growth at 10^-5 M after 48 hrs by SRB assay; assay type: functional; conditions: KM12, 48 h, read-out: Activity; outline: as §1
# SNB-19 = experiment: Anticancer activity against human SNB19 cells assessed as cell growth at 10^-5 M after 48 hrs by SRB assay; assay type: functional; conditions: SNB-19, 48 h, read-out: Activity
# K562 = experiment: Anticancer activity against human K562 cells assessed as cell growth at 10^-5 M after 48 hrs by SRB assay; assay type: functional; conditions: K562, 48 h, read-out: Activity; outline: as §1
# IGROV-1 = experiment: Anticancer activity against human IGROV1 cells assessed as cell growth at 10^-5 M after 48 hrs by SRB assay; assay type: functional; conditions: IGROV-1, 48 h, read-out: Activity; outline: as §1
# MDA-MB-468 = experiment: Anticancer activity against human MDA-MB-468 cells assessed as cell growth at 10^-5 M after 48 hrs by SRB assay; assay type: functional; conditions: MDA-MB-468, 48 h, read-out: Activity
# SF-295 = experiment: Anticancer activity against human SF295 cells assessed as cell growth at 10^-5 M after 48 hrs by SRB assay; assay type: functional; conditions: SF-295, 48 h, read-out: Activity
# OVCAR-3 = experiment: Anticancer activity against human OVCAR3 cells assessed as cell growth at 10^-5 M after 48 hrs by SRB assay; assay type: functional; conditions: OVCAR-3, 48 h, read-out: Activity
# SK-MEL-28 = experiment: Anticancer activity against human SK-MEL-28 cells assessed as cell growth at 10^-5 M after 48 hrs by SRB assay; assay type: functional; conditions: SK-MEL-28, 48 h, read-out: Activity
# SF-539 = experiment: Anticancer activity against human SF539 cells assessed as cell growth at 10^-5 M after 48 hrs by SRB assay; assay type: functional; conditions: SF-539, 48 h, read-out: Activity
# 786-0 = experiment: Anticancer activity against human 786-0 cells assessed as cell growth at 10^-5 M after 48 hrs by SRB assay; assay type: functional; conditions: 786-0, 48 h, read-out: Activity; outline: as §1
# DU-145 = experiment: Anticancer activity against human DU145 cells assessed as cell growth at 10^-5 M after 48 hrs by SRB assay; assay type: functional; conditions: DU-145, 48 h, read-out: Activity; outline: as §1
# ACHN = experiment: Anticancer activity against human ACHN cells assessed as cell growth at 10^-5 M after 48 hrs by SRB assay; assay type: functional; conditions: read-out: Activity; outline: as §1
# SNB-75 = experiment: Anticancer activity against human SNB75 cells assessed as cell growth at 10^-5 M after 48 hrs by SRB assay; assay type: functional; conditions: SNB-75, 48 h, read-out: Activity
# Outline: (§2)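 NCI-60 single-dose screen: cells in RPMI 1640 with 5% FBS and 2 mM L-glutamine, plated at 5000–40,000 cells/well by doubling time, and preincubated 24 h at 37 °C. Compound given at one concentration from DMSO stock. Cells TCA-fixed and SRB-stained, absorbance at 515 nm. Percent growth relative to time-zero and untreated controls; inhibition % = 100 − growth %.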
# [1] = Antiproliferative activity against human A375P cells after 48 hrs by MTT assay; assay type: functional, cell-based
# Outline: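 A375P cells in DMEM with 10% FBS at 37 °C, 5% CO2. Seeded at 5×10³ cells/well, held 24 h, then treated with 12-point 3-fold serial dilutions for 48 h. Viability by MTT reduction. IC50 values are means of triplicate experiments.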
# HL-60(TB) = experiment: Anticancer activity against human HL-60(TB) cells assessed as cell growth at 10^-5 M after 48 hrs by SRB assay; assay type: functional; conditions: HL-60, 48 h, read-out: Activity
# Outline: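 NCI-60 single-dose screen. Cells in RPMI 1640 with 5% FBS and 2 mM L-glutamine were plated at 5000–40,000 cells/well and preincubated 24 h at 37 °C before one compound concentration. Time-zero plates were TCA-fixed at drug addition. For suspension cells, settled cells were fixed with cold TCA, then SRB-stained and read at 515 nm. Percent growth was calculated from time-zero, control and treated absorbances.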
# NCI-H226 = experiment: Anticancer activity against human NCI-H226 cells assessed as cell growth at 10^-5 M after 48 hrs by SRB assay; assay type: functional; conditions: NCI-H226, 48 h, read-out: Activity
# T47D = experiment: Anticancer activity against human T47D cells assessed as cell growth at 10^-5 M after 48 hrs by SRB assay; assay type: functional; conditions: read-out: Activity; outline: as §2
# RPMI-8226 = experiment: Anticancer activity against human RPMI8226 cells assessed as cell growth at 10^-5 M after 48 hrs by SRB assay; assay type: functional; conditions: RPMI-8226, 48 h, read-out: Activity
# HT-29 = experiment: Anticancer activity against human HT-29 cells assessed as cell growth at 10^-5 M after 48 hrs by SRB assay; assay type: functional; conditions: HT-29, 48 h, read-out: Activity; outline: as §1
# A549 = experiment: Anticancer activity against human A549 cells assessed as cell growth at 10^-5 M after 48 hrs by SRB assay; assay type: functional; conditions: A549, 48 h, read-out: Activity; outline: as §1
# HCT-15 = experiment: Anticancer activity against human HCT15 cells assessed as cell growth at 10^-5 M after 48 hrs by SRB assay; assay type: functional; conditions: HCT-15, 48 h, read-out: Activity; outline: as §1
# CAKI-1 = experiment: Anticancer activity against human Caki1 cells assessed as cell growth at 10^-5 M after 48 hrs by SRB assay; assay type: functional; conditions: CAKI-1, 48 h, read-out: Activity; outline: as §1
# NCI-H522 = experiment: Anticancer activity against human NCI-H522 cells assessed as cell growth at 10^-5 M after 48 hrs by SRB assay; assay type: functional; conditions: NCI-H522, 48 h, read-out: Activity
Compound,growth at 10 µM (MDA-MB-435),growth at 10 µM (MCF7),growth at 10 µM (RXF 393),growth at 10 µM (KM12),growth at 10 µM (SNB-19),growth at 10 µM (K562),growth at 10 µM (IGROV-1),growth at 10 µM (MDA-MB-468),growth at 10 µM (SF-295),growth at 10 µM (OVCAR-3),growth at 10 µM (SK-MEL-28),growth at 10 µM (SF-539),growth at 10 µM (786-0),growth at 10 µM (DU-145),growth at 10 µM (ACHN),growth at 10 µM (SNB-75),IC50 [1],growth at 10 µM (HL-60(TB)),growth at 10 µM (NCI-H226),growth at 10 µM (T47D),further results
COc1cccc(-c2nc3sccn3c2-c2ccnc(NCCNC(=O)c3cccc(C(F)(F)F)c3)n2)c1,38.8%,78.8%,60.5%,58.6%,102%,48.1%,53.4%,71.1%,54.2%,76%,75.9%,88.3%,76%,67.7%,49.5%,85.3%,4.8 µM,83.6%,87.5%,46.7%,growth at 10 µM (RPMI-8226): 25.8%; growth at 10 µM (HT-29): 49.8%; growth at 10 µM (A549): 56%; growth at 10 µM (HCT-15): 55.8%; growth at 10 µM (CAKI-1): 50.6%; growth at 10 µM (NCI-H522): 48.8%
COc1cccc(-c2nc3sccn3c2-c2ccnc(NCCNC(=O)c3cc(C(F)(F)F)cc(C(F)(F)F)c3)n2)c1,83.9%,72.5%,51.2%,79.4%,99.2%,83.5%,81.5%,95.6%,94.5%,90.9%,97.6%,88.3%,75.9%,94.4%,88.2%,75.8%,> 10 µM,131%,102%,77%,growth at 10 µM (RPMI-8226): 50%; growth at 10 µM (HT-29): 69.8%; growth at 10 µM (A549): 81.2%; growth at 10 µM (HCT-15): 83.8%; growth at 10 µM (CAKI-1): 85.9%; growth at 10 µM (NCI-H522): 78.4%
COc1cccc(-c2nc3sccn3c2-c2ccnc(NCCNC(=O)c3ccc(N4CCOCC4)c(C(F)(F)F)c3)n2)c1,60.8%,90.9%,78.5%,76.2%,105%,32.6%,68.6%,90.5%,69.2%,93.8%,89.5%,79%,71.5%,111%,70.6%,82.5%,> 10 µM,85.2%,85.4%,67%,growth at 10 µM (RPMI-8226): 39%; growth at 10 µM (HT-29): 50%; growth at 10 µM (A549): 76.2%; growth at 10 µM (HCT-15): 66.6%; growth at 10 µM (CAKI-1): 68.8%; growth at 10 µM (NCI-H522): 60.6%
COc1cccc(-c2nc3sccn3c2-c2ccnc(NCCNC(=O)c3cc(N4CCOCC4)cc(C(F)(F)F)c3)n2)c1,62.8%,84.9%,72.6%,83.2%,103%,90.1%,67.5%,98.1%,83.7%,96.3%,88.2%,101%,74.4%,94.6%,80.1%,72.2%,> 10 µM,113%,104%,86.3%,growth at 10 µM (RPMI-8226): 39.1%; growth at 10 µM (HT-29): 58.5%; growth at 10 µM (A549): 82.2%; growth at 10 µM (HCT-15): 88.5%; growth at 10 µM (CAKI-1): 83%; growth at 10 µM (NCI-H522): 69.5%
O=C(NCCNc1nccc(-c2c(-c3cccc(O)c3)nc3sccn23)n1)c1cccc(C(F)(F)F)c1,21.7%,75.3%,79.9%,81%,116%,56.2%,62.1%,70.5%,69.6%,89.8%,38.5%,100%,89.3%,91.4%,66%,73.8%,2.1 µM,95.5%,88.5%,69.5%,growth at 10 µM (RPMI-8226): 44.2%; growth at 10 µM (HT-29): 81.1%; growth at 10 µM (A549): 71.3%; growth at 10 µM (HCT-15): 87.8%; growth at 10 µM (CAKI-1): 75.6%; growth at 10 µM (NCI-H522): 48.5%
